From PubChem
Compounds with a hit are over-represented: about 1.8% of the library has one in this group of screens.
LANA-H2A inh: blockers of LANA interaction with H2A/H2B – biochemical, FP readout, HTS, primary screen. hit rate 0.6% among 320,000. cell-free LANA-H2A/H2B peptide, fluorescence polarization. inhibition, % (test concentration not listed); in the data active means inhibition mostly above about 10%, no sharp cut-off; inactive means mostly below about 6.7%
AI-2 QS modul: Vibrio harveyi AI-2 quorum sensing modulators, primary screen, JMH597 strain, luminescence/OD600 ratio | Vibrio harveyi JMH597 AI-2 luminescence/OD600 ratio, 9 h; active compounds read low; strain lacks LuxN and CqsS sensors; 0 = neutral-control median | activity change, % at 7.5 µM | hit rate 0.4% among 300,000; in the data active means activity change below about -75%, passing the limit was not always enough; inconclusive means no clear call, values can overlap the other calls;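 further: luminescence divided by OD600 gain over 9 h not by final OD600 alone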
A1 inh: caspase 3/7 activation in MEF A1-2A-BIM cells, primary screen, A1 inhibitor project, cell-based, luminescence, HTS; hit rate 0.066% among 330,000; Caspase-Glo 3/7 luminescence, 3 h; percent of clofoctol response, vehicle zero; caspase activation, % (test concentration not listed);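 active means over half of replicate activation scores above 10%, or exactly half above 10 with the replicate mean above 10; inconclusive means replicate mean below 10 yet half the replicates above 10; inactive means over half of replicates below 10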
HKDC1 inh: HKDC1 hexokinase inhibitors, primary screen, biochemical, fluorescence, uHTS; recombinant HKDC1, G6PDH/diaphorase resazurin coupled fluorescence; hit rate 0.16% among 340,000; Q2TB90; inhibition, % at 20 µM;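 active means inhibition above about 35% when tested at 20 µM, limit read from the data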;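 further: plate controls were DMSO wells with enzyme for no effect and DMSO wells lacking enzyme for full effect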
Target sequence (Q2TB90 whole entry, looked up): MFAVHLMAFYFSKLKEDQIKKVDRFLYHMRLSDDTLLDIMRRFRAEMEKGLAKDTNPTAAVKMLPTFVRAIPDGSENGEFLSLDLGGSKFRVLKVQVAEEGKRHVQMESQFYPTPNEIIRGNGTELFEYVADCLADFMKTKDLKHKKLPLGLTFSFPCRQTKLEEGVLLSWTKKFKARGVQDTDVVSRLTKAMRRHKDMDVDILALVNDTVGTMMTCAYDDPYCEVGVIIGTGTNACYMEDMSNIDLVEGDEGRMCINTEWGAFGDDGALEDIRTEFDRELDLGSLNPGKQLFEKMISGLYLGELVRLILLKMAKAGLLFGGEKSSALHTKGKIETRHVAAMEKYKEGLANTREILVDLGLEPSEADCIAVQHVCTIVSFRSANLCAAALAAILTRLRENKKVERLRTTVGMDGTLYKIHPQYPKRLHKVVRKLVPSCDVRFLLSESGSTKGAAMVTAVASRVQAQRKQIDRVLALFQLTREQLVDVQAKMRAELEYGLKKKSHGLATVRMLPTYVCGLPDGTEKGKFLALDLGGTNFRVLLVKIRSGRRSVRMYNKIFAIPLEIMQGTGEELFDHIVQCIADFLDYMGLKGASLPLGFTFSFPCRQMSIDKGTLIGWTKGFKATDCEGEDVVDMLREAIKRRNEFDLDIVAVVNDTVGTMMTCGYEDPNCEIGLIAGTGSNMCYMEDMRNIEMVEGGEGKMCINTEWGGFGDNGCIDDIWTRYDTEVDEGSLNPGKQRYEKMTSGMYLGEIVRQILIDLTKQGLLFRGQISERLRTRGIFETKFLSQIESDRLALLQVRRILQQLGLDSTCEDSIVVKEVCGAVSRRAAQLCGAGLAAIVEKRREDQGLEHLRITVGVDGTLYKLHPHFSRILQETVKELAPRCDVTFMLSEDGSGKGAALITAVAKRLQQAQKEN
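System: Recombinant HKDC1 hexokinase | Amount: HKDC1 at 5 µg/mL | Reagent: Glucose with 1 mM ATP | Doses: Single 20 µM dose | Incubation: Reaction time 90 min, room temperature, protected from light | Signal: Coupled resazurin fluorescence, excitation 525 nm, emission 613 nm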
HDAC3 inh: HDAC3 deacetylase inhibitors, primary screen, biochemical, fluorescence, cell-free homogeneous. hit rate 0.15% among 320,000. inhibition, % at 8.3 µM. recombinant HDAC3, fluorogenic peptide/trypsin coupled; in the data active means inhibition above about 26%, passing the limit was not always enough; inconclusive means no clear call, values can overlap the other calls
ATG4B inh: ATG4B protease inhibitors, primary screen, biochemical, fluorescence, uHTS; inhibition, % at 8.33 µM; Cysteine protease ATG4B (Homo sapiens), Q9Y4P1; AID 504462, 2011; ATG4B cleavage of LC3-PLA2, NBD-HPC fluorescence, 1 h; hit rate 0.51% among 340,000; in the data active means inhibition above about 40%
An asterisk follows results filed as active; ? = inconclusive; . = not tested or not shown; + = active, no number.

SMILES | LANA-H2A inh | AI-2 QS modul | A1 inh | HKDC1 inh | HDAC3 inh | ATG4B inh
CC(C)(C)OC(=O)[C@H](Cc1ccccc1)NC(=O)c1nc[nH]c1C(=O)N[C@@H](CCCCN)C(=O)OC(C)(C)C | 7 | . | 0 | 2 | 15 | -4
O=c1[nH]c(=O)n([C@H]2C[C@H](O)[C@@H](CO)O2)cc1C(F)(F)F | -14 | -108* | 0 | -6 | 6 | 8
COc1ccc(CNC(=O)Nc2cccs2)cc1OC | 1 | 28 | 0 | -6 | 4 | -13
Cc1c(C)c2ccc(OCC(=O)N(C)C)c(C)c2oc1=O | 1 | 7 | -1 | 0 | -69 | -4
CC(C)(C)c1ccc(SCCc2cccnc2)cc1 | 14* | 17 | 0 | 4 | 2 | 5
CC(C)C[C@@H](CN)NC(=O)c1nc[nH]c1C(=O)N[C@@H](CC(C)C)C(=O)CNC[C@H](C)NC(=O)c1nc[nH]c1C(=O)N[C@@H](C)C(=O)O | . | . | . | -2 | . | 2
Cc1ccc(CCC(=O)Nc2ccc(C)c(C)c2)o1 | 0 | -79* | -1 | -4 | -5 | 5
N#Cc1ccc(NC(=O)Nc2ccc(Cl)cc2)cc1 | 0 | -147* | -1 | 1 | 0 | -19
CCCCCC(=O)Nc1cc(S(=O)(=O)N2CCCCC2)ccc1N1CCCCC1 | . | . | . | 1 | . | -7
O=C(C[C@H]1C/C=C\CC[C@H](Cc2ccc(F)cc2)C(=O)O[C@H](c2ccccc2)CNC1=O)N[C@H](CO)Cc1ccccc1 | + | . | 0 | -1 | 2 | -4
O=C(O)c1nn(-c2ccc(F)cc2)ccc1=O | 0 | 4 | 2 | -5 | 1 | -2
CCN1/C(=C\C(=S)Nc2ccccc2)Sc2ccccc21 | -3 | 2 | 0 | -5 | 0 | -3
CCCN1CCC(NC(=O)Nc2ccc(Br)cc2)CC1 | 18* | 12 | 1 | -10 | 0 | -11
CCN(CC)S(=O)(=O)c1cc(NC(=O)C2=COCCO2)ccc1Cl | -2 | 32 | 0 | -3 | 7 | 0
O=c1c2ccccc2nc2n1CCCCC2 | 3 | 17 | 0 | -8 | ? | -11
CCOc1ccc(S(=O)(=O)NCCC(=O)NCC2(N3CCCCC3)CCCCC2)cc1 | 168* | -6 | 1 | -1 | -4 | 13
C#CCOCCOCCOCCNc1nc(N2CCN(C(=O)CCCCCCCCCCNC(=O)[C@H](CO)n3cc(CCCSC)nn3)CC2)nc(N2CCN(C(=O)CCCCCCCCCCNC(=O)[C@H](CCCN=C(N)N)n3cc(C[C@@H](C)CC)nn3)CC2)n1 | -18 | . | 0 | 9 | ? | 72*
Cc1cccn2c(=O)c(/C=C(\C#N)S(=O)(=O)c3ccccc3)c(N3CCN(C)CC3)nc12 | 0 | -3 | 1 | -6 | 12 | 37
COC(=O)c1ccc2c(=O)[nH]c(COC(=O)c3[nH]c(C)c(C(C)=O)c3C)nc2c1 | 6 | . | 0 | 7 | -8 | 4
COc1cc(C(=O)Nc2nnc(CC(=O)N3CCOCC3)s2)cc(OC)c1OC | 17* | 4 | 0 | -1 | -5 | -7
O=C(Nc1ccc(OC(=O)c2ccco2)cc1)c1ccco1 | 4 | 21 | -4 | -3 | 3 | 1
CCCOc1c(Br)cc(C(=O)OCC(=O)NC(=O)c2cccn2C)cc1OC | + | . | 0 | -3 | 3 | -10
Cc1ccc(Cl)c(OCC(=O)Nc2ccc(S(=O)(=O)NC3=NCCCCC3)cc2)c1 | 0 | 14 | 0 | 0 | 13 | -3
CC1=C([N+](=O)[O-])C(c2ccccc2C(F)(F)F)NC(=O)N1C (stereo not given) | 30* | 40 | 1 | -3 | 6 | 2
COc1ccc(C2=CC3=CC(=O)C(C)(O)C(=O)C3=CO2)cc1 (stereo not given) | -4 | 24 | 0 | . | 3 | .
SMILES | LANA-H2A inh | AI-2 QS modul | A1 inh | HKDC1 inh | HDAC3 inh | ATG4B inh
CCN(CCn1cccn1)Cc1nc(-c2ccc(OC)cc2)no1 | + | 18 | 0 | 1 | -10 | -13
COc1ccccc1N(C)S(=O)(=O)c1ccc(Cl)c(C(=O)NNC(=O)c2ccccc2O)c1 | -1 | 21 | 1 | -16 | -1 | -4
CC(C)CCN(C(=O)Cc1ccc(Cl)c(Cl)c1)c1c(N)n(Cc2ccccc2)c(=O)[nH]c1=O | 1 | 28 | 12* | -8 | 1 | -1
Cc1cc(Cl)ccc1OCC(=O)OCC(=O)c1c(N)n(C)c(=O)n(C)c1=O | 0 | . | 16* | -3 | 7 | -16
CC(C)c1ccc(NC(=O)[C@H]2CSCN2C(=O)[C@@H]2CCC(=O)N2)cc1 | -1 | 8 | 0 | 2 | 2 | -1
O=C(O)C1(c2ccccc2)CCN(S(=O)(=O)c2ccccc2)CC1 | 1.5* | 8 | 1 | -7 | 3 | 4
O=C(O)c1c(Cl)cccc1Cl | + | . | 0 | -5 | -1 | 2
CCCC(=O)Nc1nn(CCC)c2nc3ccccc3cc12 | 15* | 16 | . | 5 | 0 | -4
Oc1c(C=NCc2ccccc2)sc2ccccc12 | -2 | -92* | -3 | -7 | 3 | 19
Cc1ccc(Cn2ccsc2=NC(=O)COC(=O)c2ccc(O)cc2O)cc1 | 1 | 14 | -1 | -3 | 1 | -9
Cc1ccccc1CC1(CO)CCCN(C(=O)CCCN2CCCCC2=O)C1 (stereo not given) | 83* | 11 | 1 | -4 | 3 | -13
O=C(C1CCCCC1)N1CCC2CC1c1cc(Cl)ccc12 (stereo not given) | . | . | . | -4 | . | 11
CCC1S/C(=N/S(=O)(=O)c2ccc(N)cc2)NC1=O (stereo not given) | . | . | . | -1 | . | 6
COc1ccc(C(=O)n2nnc3ccccc32)cc1OC | -1 | . | 0 | -4 | 70* | -11
O=[N+]([O-])c1cc(S(=O)(=O)Oc2ccccc2)ccc1Cl | . | . | . | 24 | . | 6
O=C(O)c1cccc(CSc2nc(-c3ccccc3)cc(C(F)(F)F)n2)c1 | . | 35 | 1 | -7 | . | 30
N#Cc1cccc(NC(=O)CN2C(=O)NC3(CCCCCC3)C2=O)c1 | -3 | . | 0 | 0 | -10 | 5
